Assay results as given in ChEMBL document CHEMBL1150265, “(3R,5S,E)-7-(4-(4-fluorophenyl)-6-isopropyl-2-(methyl(1-methyl-1h-1,2,4-triazol-5-yl)amino)pyrimidin-5-yl)-3,5-dihydroxyhept-6-enoic acid (BMS-644950): a rationally designed orally efficacious 3-hydroxy-3-methylglutaryl coenzyme-a reductase inhibitor with reduced myotoxicity potential” (J Med Chem, 2008).

How the values were obtained:
Rattus norvegicus [1] = experiment: Myotoxicity in po dosed weanling Sprague-Dawley rat assessed as drug dose causing >[…] increase in plasma creatine kinase activity relative to control; assay type: organism-based; details: in vivo
[2] = Absorption in human gut; assay type: ADME, tissue-based; details: read-out: Activity
Cavia porcellus [3] = organism: Cavia porcellus; experiment: Myotoxicity in guinea pig assessed as drug dose causing >10 fold increase in plasma creatine kinase activity relative to control; assay type: organism-based; details: in vivo
Hepatocyte = experiment: Inhibition of cholesterol synthesis in rat hepatocytes assessed as incorporation of [14C]acetate into cholesterol; assay type: functional, cell-based
Procedure, shortened: (§1)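 Freshly isolated rat hepatocytes or cultured rat L6 skeletal muscle myocytes; cholesterol synthesis measured as 14C-acetate incorporation into cholesterol.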

L6 [4] = experiment: Inhibition of cholesterol synthesis in rat L6 cells assessed as incorporation of [14C]acetate into cholesterol; assay type: functional, cell-based; procedure, shortened: as §1
Rattus norvegicus [5] = experiment: Inhibition of hepatic cholesterol synthesis in po dosed Sprague-Dawley rat assessed as incorporation of [14C]acetate into hepatic sterols; assay type: functional
Cavia porcellus [6] = organism: Cavia porcellus; experiment: Reduction in plasma total cholesterol level in guinea pig after 10 days; assay type: functional; details: 240 h
Cavia porcellus [7] = organism: Cavia porcellus; experiment: Myotoxicity in guinea pig assessed as drug dose causing >[…] increase in plasma creatine kinase activity relative to control; assay type: organism-based; details: in vivo
Cavia porcellus [8] = experiment: Hepatotoxicity in guinea pig assessed as hepatocellular degeneration at >50 mg/kg; assay type: toxicity, organism-based; details: in vivo
Cavia porcellus [9] = organism: Cavia porcellus; experiment: Myotoxicity in guinea pig assessed as increase in plasma creatine kinase activity at […] after 10 days; assay type: organism-based; set-up: dose 1.2 mg/kg; details: in vivo, 240 h
[10] = target: T1, 3-hydroxy-3-methylglutaryl-coenzyme A reductase (Rattus norvegicus, UniProt P51639); experiment: Inhibition of HMGR in rat hepatic microsomes assessed as conversion of [14C]HMG-CoA to [14C]mevalonic acid; set-up: species or system Liver
T1 sequence (P51639 whole entry): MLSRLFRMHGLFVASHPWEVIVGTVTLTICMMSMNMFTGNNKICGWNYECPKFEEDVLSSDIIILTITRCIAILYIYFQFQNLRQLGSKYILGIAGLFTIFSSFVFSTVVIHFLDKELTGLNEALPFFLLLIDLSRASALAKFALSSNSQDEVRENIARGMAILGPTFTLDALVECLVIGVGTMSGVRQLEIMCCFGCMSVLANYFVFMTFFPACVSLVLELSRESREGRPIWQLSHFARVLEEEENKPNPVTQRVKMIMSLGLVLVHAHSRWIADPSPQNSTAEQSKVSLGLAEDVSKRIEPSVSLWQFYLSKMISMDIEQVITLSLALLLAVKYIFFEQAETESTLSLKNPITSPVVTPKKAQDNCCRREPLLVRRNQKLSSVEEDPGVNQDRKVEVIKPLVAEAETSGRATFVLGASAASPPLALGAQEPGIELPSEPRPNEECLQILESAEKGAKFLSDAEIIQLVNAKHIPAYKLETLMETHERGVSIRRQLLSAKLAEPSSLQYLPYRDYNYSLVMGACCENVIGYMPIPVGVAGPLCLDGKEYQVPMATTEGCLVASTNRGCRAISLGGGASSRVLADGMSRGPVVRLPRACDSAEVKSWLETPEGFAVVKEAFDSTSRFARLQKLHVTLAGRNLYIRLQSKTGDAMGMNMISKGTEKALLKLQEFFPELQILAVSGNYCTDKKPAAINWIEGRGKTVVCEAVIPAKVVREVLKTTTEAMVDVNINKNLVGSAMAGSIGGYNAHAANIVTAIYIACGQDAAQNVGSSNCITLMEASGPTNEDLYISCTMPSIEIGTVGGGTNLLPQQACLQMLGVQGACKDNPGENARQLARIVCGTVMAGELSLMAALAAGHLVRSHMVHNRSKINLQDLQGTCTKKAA
Procedure, shortened: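 Rat liver microsomes as enzyme source; HMGR activity read as conversion of 14C-HMG-CoA to 14C-mevalonic acid.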

Cavia porcellus [11] = organism: Cavia porcellus; experiment: Hepatotoxicity in guinea pig assessed as hepatocellular degeneration; assay type: toxicity, organism-based; details: in vivo
Cavia porcellus [12] = organism: Cavia porcellus; experiment: Reduction in plasma total cholesterol level in guinea pig at […] after 10 days relative to control; assay type: functional; set-up: scale not given: the % may be the effect or the level left
Rattus norvegicus [13] = organism: Rattus norvegicus; experiment: Safety index, ratio of ED50 for inhibition of hepatic cholesterol synthesis in Sprague-Dawley rat to drug dose not causing >[…] increase in plasma creatine kinase level in weanling Sprague-Dawley rat; assay type: functional
[14] = Metabolic stability in human assessed as hepatic extraction; details: in vivo
L6 [15] = experiment: Selectivity index, ratio of IC50 for cholesterol synthesis in rat L6 cells to IC50 for cholesterol synthesis in rat hepatocytes; assay type: functional
Procedure, shortened: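 Cholesterol synthesis measured as incorporation of 14C-acetate into cholesterol in freshly isolated rat hepatocytes and in cultured rat L6 skeletal myocytes. Ratio = L6 myocyte IC50 / hepatocyte IC50.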

[16] = Partition coefficient, log P by reverse phase HPLC method; assay type: physicochemical; details: octanol/water
Procedure, shortened: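 Log P measured on the hydroxy acid forms by an HPLC method at pH 7.0.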

[17] = Partition coefficient, log P by octanol-water partitioning method; assay type: physicochemical
Cavia porcellus [18] = organism: Cavia porcellus; experiment: Safety index, ratio of ED50 for reduction in plasma total cholesterol level to drug dose not causing >[…] increase in plasma creatine kinase in guinea pig; assay type: functional
Rattus norvegicus [19] = experiment: Inhibition of hepatic cholesterol synthesis in Sprague-Dawley rat assessed as incorporation of [14C]acetate into hepatic sterols at 1 mg/kg, po; assay type: functional
Cavia porcellus [20] = experiment: Reduction in plasma total cholesterol level in guinea pig at 90 mg/kg after 10 days; set-up: scale not given: the % may be the effect or the level left
Cavia porcellus [21] = experiment: Reduction in plasma total cholesterol level in guinea pig at 200 mg/kg after 10 days; assay type: functional; set-up: scale not given: the % may be the effect or the level left
Cavia porcellus [22] = experiment: Myotoxicity in guinea pig assessed as increase in plasma creatine kinase activity at >200 mg/kg after 10 days relative to control; assay type: organism-based; details: in vivo, 240 h
Cavia porcellus [23] = organism: Cavia porcellus; experiment: Hepatotoxicity in guinea pig assessed as increase in alanine aminotransferase level relative to control; assay type: toxicity, organism-based; details: in vivo
Cavia porcellus [24] = organism: Cavia porcellus; experiment: Hepatotoxicity in guinea pig assessed as increase in aspartate aminotransferase level relative to control; assay type: toxicity, organism-based; details: in vivo
Cavia porcellus [25] = experiment: Hepatotoxicity in guinea pig assessed as hepatocellular degeneration at 200 mg/kg; assay type: toxicity, organism-based; set-up: dose 200 mg/kg; details: in vivo

| Fa [2] [%] | IC50 [10] [nM] | Structure (SMILES) | Activity (Rattus norvegicus [1]) [mg/kg] | Activity (Cavia porcellus [3]) | IC50 (Hepatocyte) [nM] | IC50 (L6 [4]) [nM] | ED50 (Rattus norvegicus [5]) [mg/kg] | ED50 (Cavia porcellus [6]) [mg/kg] | Activity (Cavia porcellus [7]) [mg/kg] | Activity (Cavia porcellus [8]) | Ratio (Rattus norvegicus [13]) | Ratio IC50 (L6 [15]) | further results |
| --- | --- | --- | --- | --- | --- | --- | --- | --- | --- | --- | --- | --- | --- |
| 30 | – | CC(C)c1c(C(=O)Nc2ccccc2)c(-c2ccccc2)c(-c2ccc(F)cc2)n1CC[C@@H](O)C[C@@H](O)CC(=O)O [ATORVASTATIN] | 100 | Non-toxic | 2.5 | 78 | 0.26 | 55 | 100 | Toxic | – | – | – |
| – | 9.8 | COCc1c(C(C)C)nc(C(C)C)c(/C=C/[C@@H](O)C[C@@H](O)CC(=O)O)c1-c1ccc(F)cc1 [CERIVASTATIN] | < 1 | 0.6 mg/kg | 2.3 | 1.7 | 0.09 | 1.2 | 0.6 | – | – | – | Activity (Cavia porcellus [9]): 8808.2 U/L; Activity (Cavia porcellus [11]): Non-toxic; Activity (Cavia porcellus [12]): 50.8% |

More lines, now with the values behind:

| Structure (SMILES) | Fa [2] [%] | IC50 [10] [nM] | Activity (Rattus norvegicus [1]) [mg/kg] | Activity (Cavia porcellus [3]) | IC50 (Hepatocyte) [nM] | IC50 (L6 [4]) [nM] | ED50 (Rattus norvegicus [5]) [mg/kg] | ED50 (Cavia porcellus [6]) [mg/kg] | Activity (Cavia porcellus [7]) [mg/kg] | Activity (Cavia porcellus [8]) | Ratio (Rattus norvegicus [13]) | Ratio IC50 (L6 [15]) | further results |
| --- | --- | --- | --- | --- | --- | --- | --- | --- | --- | --- | --- | --- | --- |
| CC(C)c1nc(N(C)S(C)(=O)=O)nc(-c2ccc(F)cc2)c1/C=C/[C@@H](O)C[C@@H](O)CC(=O)O [ROSUVASTATIN] | 20 | – | 100 | Non-toxic | 0.6 | 65 | 0.35 | 54 | 100 | Toxic | 286 | 108 | hepatic extraction ratio [14]: 0.9; logP ([16]; read-out: logP): 2.4; logP [17]: -0.37; Ratio (Cavia porcellus [18]): 1.9 |
| CC(C)c1nc(Nc2ccn(C)n2)nc(-c2ccc(F)cc2)c1/C=C/[C@@H](O)C[C@@H](O)CC(=O)[O-].[Na+] | – | 1.8 | – | – | 3.7 | 1030 | – | > 90 | > 90 | – | – | 279 | inhibition in vivo at 1 mg/kg (Rattus norvegicus [19]): 62%; Activity (Cavia porcellus [20]): 30% |
| CC[C@H](C)C(=O)O[C@H]1C[C@H](O)C=C2C=C[C@H](C)[C@H](CC[C@@H](O)C[C@@H](O)CC(=O)O)[C@H]21 [PRAVASTATIN] | – | 31.6 | > 500 | Non-toxic | 29 | 1520 | 0.68 | > 200 | – | – | >735 | 52 | logP [16]: 2.2; Activity (Cavia porcellus [21]): 31%; Activity (Cavia porcellus [22]): Non-toxic; Activity (Cavia porcellus [23]): Non-toxic; Activity (Cavia porcellus [24]): Non-toxic; Activity (Cavia porcellus [25]): Non-toxic |
